Assays:
[1] = biological target: T1, Angiotensin-converting enzyme (Rattus norvegicus) (UniProt P47820); test: Compound was tested for plasma inhibition of Angiotensin I converting enzyme activity in the conscious rat. Expressed as Inhibition of AI pressor response at 6 hr at a dose of 14.3 mg/kg po; type: organism-based; parameters: dose 14.3 mg/kg
T1 sequence (whole entry): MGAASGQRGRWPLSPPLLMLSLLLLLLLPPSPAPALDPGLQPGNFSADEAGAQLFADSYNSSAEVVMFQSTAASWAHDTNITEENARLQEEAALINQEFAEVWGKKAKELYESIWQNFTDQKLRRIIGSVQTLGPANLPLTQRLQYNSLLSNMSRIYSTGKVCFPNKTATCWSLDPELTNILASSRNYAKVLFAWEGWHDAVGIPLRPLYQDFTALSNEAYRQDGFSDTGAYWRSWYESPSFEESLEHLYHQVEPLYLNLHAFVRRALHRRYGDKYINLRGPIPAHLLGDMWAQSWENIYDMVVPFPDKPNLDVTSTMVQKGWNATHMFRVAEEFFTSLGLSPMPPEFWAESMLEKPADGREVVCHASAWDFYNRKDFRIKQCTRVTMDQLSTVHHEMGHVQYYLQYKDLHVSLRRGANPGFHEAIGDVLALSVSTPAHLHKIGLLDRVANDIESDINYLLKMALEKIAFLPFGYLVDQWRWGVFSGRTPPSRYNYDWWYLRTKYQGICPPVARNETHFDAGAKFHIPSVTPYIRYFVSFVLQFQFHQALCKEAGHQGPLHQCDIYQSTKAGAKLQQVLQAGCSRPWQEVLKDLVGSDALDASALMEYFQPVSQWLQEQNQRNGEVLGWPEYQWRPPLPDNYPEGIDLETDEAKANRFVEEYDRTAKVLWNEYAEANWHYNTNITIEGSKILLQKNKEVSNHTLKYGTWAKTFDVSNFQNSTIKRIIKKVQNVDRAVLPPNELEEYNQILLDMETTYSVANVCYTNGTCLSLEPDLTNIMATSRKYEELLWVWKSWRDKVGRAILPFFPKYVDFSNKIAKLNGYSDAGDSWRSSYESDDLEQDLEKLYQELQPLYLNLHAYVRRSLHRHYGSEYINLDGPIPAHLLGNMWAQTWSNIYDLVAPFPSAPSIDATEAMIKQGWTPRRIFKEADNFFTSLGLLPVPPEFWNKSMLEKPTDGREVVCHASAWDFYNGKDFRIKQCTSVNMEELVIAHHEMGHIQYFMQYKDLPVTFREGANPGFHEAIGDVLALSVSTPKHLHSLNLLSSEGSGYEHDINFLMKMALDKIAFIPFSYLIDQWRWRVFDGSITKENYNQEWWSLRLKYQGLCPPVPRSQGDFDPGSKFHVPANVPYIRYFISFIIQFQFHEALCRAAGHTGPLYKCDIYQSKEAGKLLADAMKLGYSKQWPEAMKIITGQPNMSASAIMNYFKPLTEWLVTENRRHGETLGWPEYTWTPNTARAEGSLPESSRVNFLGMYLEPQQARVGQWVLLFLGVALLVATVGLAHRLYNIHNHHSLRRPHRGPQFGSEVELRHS
Summary of the method: (§1)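 Male conscious normotensive Sprague-Dawley rats (275-390 g), prepared under methohexital sodium (75 mg/kg ip) with femoral arterial and venous catheters. The next day, pressor responses to three angiotensin-I challenges (300 ng/kg iv) were recorded. Compound was then given orally and angiotensin-I challenges were repeated at set times. Percent inhibition is relative to the mean of the three baseline responses.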

[2] = biological target: T1, Angiotensin-converting enzyme (Rattus norvegicus); test: Compound was tested for plasma inhibition of Angiotensin I converting enzyme activity in the conscious rat. Expressed as Inhibition of AI pressor response at 1 hr at a dose of 14.3 mg/kg po; type: organism-based; parameters: dose 14.3 mg/kg
Summary of the method: (§2)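 Male conscious normotensive Sprague-Dawley rats (275-390 g), given femoral arterial and venous catheters under methohexital sodium (75 mg/kg ip) anesthesia. Next day, pressor responses to three angiotensin-I challenges (300 ng/kg iv) recorded by direct arterial pressure. Compound then dosed orally, and AI challenge repeated at set times. Each post-dose response compared with the mean of the three baseline responses, giving % inhibition.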

[3] = biological target: T1, Angiotensin-converting enzyme (Rattus norvegicus); test: Compound was tested for plasma inhibition of Angiotensin I converting enzyme activity in the conscious rat. Expressed as Inhibition of AI pressor response at 4 hr at a dose of 14.3 mg/kg po; type: organism-based; parameters: dose 14.3 mg/kg; summary of the method: as §1
[4] = biological target: T1, Angiotensin-converting enzyme (Rattus norvegicus); test: Compound was tested for plasma inhibition of Angiotensin I converting enzyme activity in the conscious rat. Expressed as Inhibition of AI pressor response at 2 hr at a dose of 14.3 mg/kg po; type: organism-based; parameters: dose 14.3 mg/kg; summary of the method: as §2
Rattus norvegicus [5] = test: Plasma ANF Concentration in the Conscious Rat at a dose of 14.3(po)mg/kg at 1 h; type: functional
Summary of the method: (§3)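 Male Sprague-Dawley rats (275-390 g), catheterized in femoral artery and vein under ketamine (150 mg/kg)/acepromazine, tethered and recovered 24 h, studied conscious. Continuous iv rat ANF(99-126) infusion at 450 ng/kg/min for 5 h; baseline blood at 60 min, then oral dosing, sampling at 30-240 min.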

Rattus norvegicus [6] = test: Plasma ANF Concentration in the Conscious Rat at a dose of 14.3(po)mg/kg at 2 h; type: functional; summary of the method: as §3
Rattus norvegicus [7] = test: Plasma ANF Concentration in the Conscious Rat at a dose of 14.3(po)mg/kg at 4 h; type: functional; summary of the method: as §3
Rattus norvegicus [8] = test: Plasma ANF Concentration in the Conscious Rat at a dose of 14.3(po)mg/kg at 0.5 h; type: functional; summary of the method: as §3
[9] = biological target: T1, Angiotensin-converting enzyme (Rattus norvegicus); test: Compound was tested for plasma inhibition of Angiotensin I converting enzyme activity in the conscious rat. Expressed as Inhibition of AI pressor response at 6 hr at a dose of 14.5 mg/kg po; type: organism-based; parameters: dose 14.5 mg/kg; summary of the method: as §1
[10] = biological target: T1, Angiotensin-converting enzyme (Rattus norvegicus); test: Compound was tested for plasma inhibition of Angiotensin I converting enzyme activity in the conscious rat. Expressed as Inhibition of AI pressor response at 1 hr at a dose of 14.5 mg/kg po; type: organism-based; parameters: dose 14.5 mg/kg; summary of the method: as §2
[11] = biological target: T1, Angiotensin-converting enzyme (Rattus norvegicus); test: Compound was tested for plasma inhibition of Angiotensin I converting enzyme activity in the conscious rat. Expressed as Inhibition of AI pressor response at 4 hr at a dose of 14.5 mg/kg po; type: organism-based; parameters: dose 14.5 mg/kg; summary of the method: as §1
[12] = biological target: T1, Angiotensin-converting enzyme (Rattus norvegicus); test: Compound was tested for plasma inhibition of Angiotensin I converting enzyme activity in the conscious rat. Expressed as Inhibition of AI pressor response at 2 hr at a dose of 14.5 mg/kg po; type: organism-based; parameters: dose 14.5 mg/kg; summary of the method: as §2
[13] = biological target: T1, Angiotensin-converting enzyme (Rattus norvegicus); test: Compound was tested for plasma inhibition of Angiotensin I converting enzyme activity in the conscious rat. Expressed as Inhibition of AI pressor response at 2 hr at a dose of 12.1 mg/kg po; type: organism-based; parameters: dose 12.1 mg/kg; summary of the method: as §2
[14] = biological target: T1, Angiotensin-converting enzyme (Rattus norvegicus); test: Compound was tested for plasma inhibition of Angiotensin I converting enzyme activity in the conscious rat. Expressed as Inhibition of AI pressor response at 6 hr at a dose of 12.1 mg/kg po; type: organism-based; parameters: dose 12.1 mg/kg; summary of the method: as §1
[15] = biological target: T1, Angiotensin-converting enzyme (Rattus norvegicus); test: Compound was tested for plasma inhibition of Angiotensin I converting enzyme activity in the conscious rat. Expressed as Inhibition of AI pressor response at 1 hr at a dose of 12.1 mg/kg po; type: organism-based; parameters: dose 12.1 mg/kg; summary of the method: as §2
[16] = biological target: T1, Angiotensin-converting enzyme (Rattus norvegicus); test: Compound was tested for plasma inhibition of Angiotensin I converting enzyme activity in the conscious rat. Expressed as Inhibition of AI pressor response at 4 hr at a dose of 12.1 mg/kg po; type: organism-based; parameters: dose 12.1 mg/kg; summary of the method: as §2
[17] = biological target: T1, Angiotensin-converting enzyme (Rattus norvegicus); test: Compound was tested for plasma inhibition of Angiotensin I converting enzyme activity in the conscious rat. Expressed as Inhibition of AI pressor response at 6 hr at a dose of 14.4 mg/kg po; type: organism-based; parameters: dose 14.4 mg/kg; summary of the method: as §1
[18] = biological target: T1, Angiotensin-converting enzyme (Rattus norvegicus); test: Compound was tested for plasma inhibition of Angiotensin I converting enzyme activity in the conscious rat. Expressed as Inhibition of AI pressor response at 1 hr at a dose of 14.4 mg/kg po; type: organism-based; parameters: dose 14.4 mg/kg; summary of the method: as §2
[19] = biological target: T1, Angiotensin-converting enzyme (Rattus norvegicus); test: Compound was tested for plasma inhibition of Angiotensin I converting enzyme activity in the conscious rat. Expressed as Inhibition of AI pressor response at 4 hr at a dose of 14.4 mg/kg po; type: organism-based; parameters: dose 14.4 mg/kg; summary of the method: as §1
[20] = biological target: T1, Angiotensin-converting enzyme (Rattus norvegicus); test: Compound was tested for plasma inhibition of Angiotensin I converting enzyme activity in the conscious rat. Expressed as Inhibition of AI pressor response at 2 hr at a dose of 14.4 mg/kg po; type: organism-based; parameters: dose 14.4 mg/kg; summary of the method: as §2
[21] = biological target: T1, Angiotensin-converting enzyme (Rattus norvegicus); test: Compound was tested for plasma inhibition of Angiotensin I converting enzyme activity in the conscious rat. Expressed as Inhibition of AI pressor response at 2 hr at a dose of 13.7 mg/kg po; type: organism-based; parameters: dose 13.7 mg/kg; summary of the method: as §2
[22] = biological target: T1, Angiotensin-converting enzyme (Rattus norvegicus); test: Compound was tested for plasma inhibition of Angiotensin I converting enzyme activity in the conscious rat. Expressed as Inhibition of AI pressor response at 1 hr at a dose of 13.7 mg/kg po; type: organism-based; parameters: dose 13.7 mg/kg; summary of the method: as §2
[23] = biological target: T1, Angiotensin-converting enzyme (Rattus norvegicus); test: Compound was tested for plasma inhibition of Angiotensin I converting enzyme activity in the conscious rat. Expressed as Inhibition of AI pressor response at 4 hr at a dose of 13.7 mg/kg po; type: organism-based; parameters: dose 13.7 mg/kg; summary of the method: as §1
[24] = biological target: T1, Angiotensin-converting enzyme (Rattus norvegicus); test: Compound was tested for plasma inhibition of Angiotensin I converting enzyme activity in the conscious rat. Expressed as Inhibition of AI pressor response at 6 hr at a dose of 13.7 mg/kg po; type: organism-based; parameters: dose 13.7 mg/kg; summary of the method: as §1

For CCOC(=O)[C@H](Cc1ccc(OC(=O)c2ccncc2)cc1)NC(=O)C1(NC(=O)[C@H](SC(C)=O)C(C)C)CCCC1, the inhibition [1] was 55%, the inhibition [2] was 79% and the inhibition [3] was 70%. For the same compound, the inhibition [4] was 75%, the Control (Rattus norvegicus [5]) was 193% and the Control (Rattus norvegicus [6]) was 183%. For the same compound, the Control (Rattus norvegicus [7]) was 159% and the Control (Rattus norvegicus [8]) was 165%.

In the case of CCOC(=O)CC(=O)Oc1ccc(C[C@H](NC(=O)C2(NC(=O)[C@H](SC(C)=O)C(C)C)CCCC2)C(=O)OCC)cc1, the inhibition [9] was 73%, the inhibition [10] was 88% and the inhibition [11] was 82%. For the same compound, the inhibition [12] was 78%.

CC(=O)S[C@@H](C(=O)NC1(C(=O)N[C@@H](Cc2ccc(O)cc2)C(=O)OC(C)C)CCCC1)C(C)C gave an inhibition [13] of 85%, an inhibition [14] of 78% and an inhibition [15] of 67%. It also gave an inhibition [16] of 81%.

For CCCOC(=O)[C@H](Cc1ccc(O)cc1)NC(=O)C1(NC(=O)[C@H](SC(C)=O)C(C)C)CCCC1, the inhibition [13] was 69%, the inhibition [14] was 19% and the inhibition [15] was 74%. The inhibition [16] was 37%.

In the case of CCOC(=O)[C@H](Cc1ccc(OC(=O)c2cccs2)cc1)NC(=O)C1(NC(=O)[C@H](SC(C)=O)C(C)C)CCCC1, the inhibition [17] was 26%, the inhibition [18] was 29% and the inhibition [19] was 36%. For the same compound, the inhibition [20] was 37%.

With CCCCOC(=O)[C@H](Cc1ccc(O)cc1)NC(=O)C1(NC(=O)[C@H](SC(=O)C2CCCC2)C(C)C)CCCC1 the inhibition [21] was 49%, the inhibition [22] was 57% and the inhibition [23] was 38%. For the same compound, the inhibition [24] was 27%.
